In ChEMBL document CHEMBL3286203, “Reactive oxygen species (ROS) inducible DNA cross-linking agents and their effect on cancer cells and normal lymphocytes” (J Med Chem, 2014):

What was measured:
[1] = Ratio of induction of [32P]-labeled 49-mer oligonucleotide duplex DNA 12 with GNC sequence at terminus (unknown origin) interstrand cross-linking in presence of H2O2 to induction of [32P]-labeled 49-mer oligonucleotide duplex DNA 12 with GNC sequence at terminus (unknown origin) in absence of H2O2
Outline: (§1)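 32P-labelled 12a (1.0 μM) annealed with 1.5 equiv of 12b in 10 mM potassium phosphate pH 7 / 100 mM NaCl (65 °C for 3 min, then slow cooling). Duplex incubated with compound (final 1 μM–5 mM), with or without H2O2, in NaCl and potassium phosphate pH 8 at room temperature for 16 h. Quenched in formamide; 20% denaturing PAGE.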

[2] = Induction of [32P]-labeled 49-mer oligonucleotide duplex DNA 12 with GNC sequence at terminus (unknown origin) interstrand cross-linking at 1 mM after 16 hrs by PAGE; outline: as §1
[3] = Induction of [32P]-labeled 49-mer oligonucleotide duplex DNA 12 with GNC sequence at terminus (unknown origin) interstrand cross-linking at 50 uM after 16 hrs by PAGE in presence of H2O2; outline: as §1
[4] = Drug level in deuterated phosphate buffer treated with 40 mM N,N-Bis(2-chloroethyl)-4-(4,4,5,5-tetramethyl-1,3,2-dioxaborolan-2-yl)aniline after 24 hrs by 1H-NMR analysis; type: physicochemical
Outline: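 1H NMR of the boronate mustard (40 mM) held 24 h in deuterated potassium phosphate buffer (4.0 mM) with no H2O2. Solvent was 1.0 M deuterated potassium phosphate buffer/DMSO-d6/D2O = 2:450:48.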

SMILES	Ratio [1]	Activity [2] [%]	Activity [3] [%]	Drug metabolism [4]
CC1(C)OB(c2ccc(N(CCOS(C)(=O)=O)CCOS(C)(=O)=O)cc2)OC1(C)C	3	22	3	
CC(C)(O)C(C)(C)O				metabolite_detected
